Screening results: PubChem BioAssay, The Scripps Research Institute Molecular Screening Center
A selection: hits, their analogues and other compounds. The true share with any hit is near 2%.
MBD2 DNA inh: inhibitors of MBD2 binding to methylated DNA, primary screen, biochemical, TR-FRET, DNA-binding domain, human. inhibition, % at 4.4 µM. hit rate 0.31% among 370,000. Methyl-CpG-binding domain protein 2 (Homo sapiens), Q9UBB5. MBD2 binding to methylated oligonucleotide; in the data active = inhibition above about 13%
TCR CD3 inh: inhibitors of human TCR-CD3 interaction, primary screen, biochemical, fluorescence, TAMRA-labeled TCR probe | T-cell receptor (TCR) | inhibition, % at 9.4 µM | hit rate 0.37% among 360,000 | AID 651800, 2012;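 note: recombinant mutant TCR 2C K166C tagged with TAMRA read by polarization; 0% = receptor in buffer alone and 100% = receptor with positive control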
ASAP1 inh: inhibitors of human ASAP1 ArfGAP activity, primary screen, biochemical, fluorescence polarization | Arf-GAP with SH3 domain, ANK repeat and PH domain-containing protein 1 (Homo sapiens), … | ASAP1-stimulated ARF1 GTP hydrolysis, GDP FP detection | inhibition, % at 16.5 µM | hit rate 0.19% among 360,000 | AID 624377, 2012; in the data active = inhibition above about 25%;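 note: 0% = vehicle with enzyme and substrate and 100% = no enzyme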
Target sequence (Q9ULH1 325-724 limits assumed): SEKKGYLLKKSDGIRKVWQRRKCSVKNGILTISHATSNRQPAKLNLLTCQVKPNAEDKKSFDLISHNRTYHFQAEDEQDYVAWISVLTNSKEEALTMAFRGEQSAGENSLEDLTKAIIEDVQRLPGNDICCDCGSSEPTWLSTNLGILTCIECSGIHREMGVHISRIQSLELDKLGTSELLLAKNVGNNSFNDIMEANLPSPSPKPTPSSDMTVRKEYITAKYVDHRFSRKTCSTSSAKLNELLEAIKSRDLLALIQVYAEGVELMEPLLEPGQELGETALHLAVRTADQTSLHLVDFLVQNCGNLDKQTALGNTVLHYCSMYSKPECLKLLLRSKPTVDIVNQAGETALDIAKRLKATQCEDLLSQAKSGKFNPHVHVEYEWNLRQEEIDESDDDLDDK
ARFGAP1 inhibitor: inhibitors of rat ARFGAP1 GAP activity, primary screen, biochemical, fluorescence polarization, GDP tracer | Arfgap1-stimulated ARF1 GTP hydrolysis, GDP FP detection | hit rate 0.26% among 360,000 | ADP-ribosylation factor GTPase-activating protein 1 (Rattus norvegicus), Q62848 | AID 651572, 2012 | inhibition, % at 16.5 µM;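 active = inhibition above a per-plate limit, mean inhibition of low control wells plus 3 SD, cut at about 25% in these data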;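 note: 0% = DMSO wells with enzyme and 100% = wells lacking Arfgap1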
Target sequence (Q62848 1-136 limits assumed): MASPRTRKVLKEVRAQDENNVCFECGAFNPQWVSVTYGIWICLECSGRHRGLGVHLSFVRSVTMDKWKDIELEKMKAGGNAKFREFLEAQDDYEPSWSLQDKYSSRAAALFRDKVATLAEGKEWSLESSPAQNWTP
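System: truncated rat Arfgap1 GAP domain / Medium: HEPES-based buffer, pH 7.5 / Also added: N-terminally truncated human ARF1-GTP substrate / Incubation: enzyme reaction 120 min at 25 °C after 20 min preincubation / Measured by: FP of antibody-bound GDP Alexa 633 tracer, ex 620/em 688 nm / Replicates: singlicate, each compound tested once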
UHRF1 binding: UHRF1 methylated DNA binding inhibitors, primary screen, counter-screen for MBD2 inhibitor project, biochemical, TR-FRET, human UHRF1, single concentration; UHRF1 binding to methylated oligo; inhibition, % at 4.4 µM; hit rate 0.75% among 370,000; in the data active = inhibition above about 21%;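 note: UHRF1 SRA domain binding a hemimethylated CpG hairpin DNA probe; 0% = median of test compound wells and 100% = reference inhibitor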
LEDGF integ inh: blockers of LEDGF/p75-dependent integrase strand transfer – biochemical, TR-FRET, high throughput, primary screen; hit rate 0.64% among 370,000; HIV-1 integrase (with human LEDGF/p75); AID 743269, 2014; TR-FRET IN-LEDGF/p75 DNA integration, Eu/Cy5; inhibition, % at 3.7 µM;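 active = inhibition above the screen-wide mean plus 3 SD, cut at about 13% in these data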;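 note: signal is the Cy5 over europium emission ratio at 671 and 618 nm; 0% = plate median of compound wells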
BSA TAMRA ctr: compounds interfering with TAMRA-BSA probe, counter-screen for TCR-CD3 interaction inhibitor project, biochemical, fluorescence, TAMRA-labeled BSA; AID 652035, 2013; inhibition, % at 9.4 µM; TAMRA-labeled BSA probe fluorescence counterscreen; shares compounds with TCR CD3 inh; hit rate 10% among 1,200; in the data active = inhibition above about 23%;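 note: 0% = buffer low control and 100% = reference high control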
TCR-CD3 inh conf: TCR-CD3 interaction inhibitors, retest, confirmation, biochemical, fluorescence, TAMRA-labeled TCR probe; shares compounds with TCR CD3 inh; hit rate 48% among 1,200; inhibition, % at 9.4 µM; TAMRA-labeled TCR probe fluorescence binding assay
Starred values were filed as active, the others as inactive; . = no result shown. Cut-off read from the data, not from the text of the source, unless noted: active = inhibition above about 19%; inactive = the rest.

SMILES	MBD2 DNA inh	TCR CD3 inh	ASAP1 inh	ARFGAP1 inhibitor	UHRF1 binding	LEDGF integ inh	BSA TAMRA ctr	TCR-CD3 inh conf
CC(=O)Nc1ccccc1C	3	1	2	9	0	-2	.	.
COc1ccc(Cl)cc1-c1cc(C(=O)NC2CCCCC2)[nH]n1	-1	-7	0	-4	-1	0	.	.
Cc1cc2ccccc2n1CCNC(=O)c1ccc(S(=O)(=O)N2CCCCC2)cc1	-1	63*	5	9	-1	-3	5	6
Brc1ccc(-c2ccc3c(n2)CCCN3Cc2ccccn2)cc1	1	2	1	-7	-1	5	.	.
CN1CCc2c(c3ccccc3n2Cc2ccccc2)C1	-1	-7	-10	0	3	6	2	3
COc1ccc([C@H]2CC(=O)C[C@@H](CCn3cc(Cc4ccccc4)nn3)O2)cc1	1	24*	-1	-7	2	0	8	6
COC(=O)Cn1c(=NC(=O)c2cc(-c3cccs3)nc3ccccc23)sc2cc(S(N)(=O)=O)ccc21	6	57*	1	3	2	-1	10	31*
COc1ccc([C@H]2CC(=O)C[C@@H](CCn3cc(-c4ccccc4)nn3)O2)cc1	12	7	10	-4	20	8	.	.
C[n+]1cc2c3c(ccc2c2ccc4cc5c(cc4c21)OCO5)OCO3	3	20*	-4	-8	3	0	19	24*
Cc1ccc(/C=C2\SC(=S)N(C3CCS(=O)(=O)C3)C2=O)cc1 (stereo not given)	8	-8	-3	-4	5	-5	.	.
Cc1ccc2c(=O)n3c(nc2c1)C(Cc1ccc(O)cc1)NC(=O)c1cc2ccccc2cc1-3 (stereo not given)	3	5	12	4	0	0	.	.
CC(=O)Nc1nnc(CCS(=O)(=O)c2ccc(C)cc2)s1	1	7	-11	-13	-1	2	.	.
CCOC(=O)c1c(C)[nH]c(C(=O)COC(=O)c2cnccn2)c1C	-3	38*	3	-5	-1	3	-1	6
CCOC(=O)Cn1c(=NC(=O)c2cc(-c3cccs3)nc3ccccc23)sc2cc(S(N)(=O)=O)ccc21	-5	38*	7	8	-3	1	4	21*
C[C@@H]1CCCCO[C@@H](CN(C)S(=O)(=O)c2ccccc2)[C@@H](C)CN([C@H](C)CO)C(=O)c2cc(N(C)C)ccc2O1	-6	11	5	8	-1	-3	.	.
CC(=O)Nc1sc2c(c1-c1nc3ccccc3s1)CCOC2	-1	.	.	.	-14	-3	.	.
O=C(NNC(=O)c1cc2cc(Br)ccc2oc1=O)c1ccc(O)cc1O	2	46*	2	-7	-4	-3	-15	35*
O=[n+]1c2c(n([O-])c3cc(F)c(N4CCCC4)cc31)CCC2	-24	25*	1	-8	-25	4	29*	28*
COc1ccc2c(c1)Cc1sc(NC(=O)c3cccnc3)nc1-2	-2	3	0	18	-6	-5	.	.
Cc1ccc(C(=O)NC2CCCCC2)cc1S(=O)(=O)N1CCCC1	-2	-8	-7	-1	0	1	.	.
COc1ccc(CCNC(=O)C2CCCN2C(=O)Nc2ccc(F)cc2)cc1OC (stereo not given)	-6	5	-7	-6	0	0	.	.
C[C@@H]1CCN(C2CC2)S(=O)(=O)c2c(cccc2N2CCC[C@H]2CO)O1	-4	.	.	.	-1	5	.	.
CCCCCCCCN1CN2Cc3cc(OC)ccc3C2CS1(=O)=O (stereo not given)	2	.	.	.	-1	-1	.	.
N#CCC(=O)Nc1ccc(C(=O)NCCC(c2ccccc2)c2ccccc2)cc1	1	21*	-3	6	0	-2	3	4
CC1=NN2C(=N)/C(=C\c3ccc(SCc4ccccc4)o3)C(=O)N=C2S1	-1	-9	5	-3	2	3	.	.
SMILES	MBD2 DNA inh	TCR CD3 inh	ASAP1 inh	ARFGAP1 inhibitor	UHRF1 binding	LEDGF integ inh	BSA TAMRA ctr	TCR-CD3 inh conf
O=C(N/N=C/c1cc(Br)cc(Cl)c1O)c1ccc2c(c1)OCO2	-1	38*	6	15	-4	5	-6	29*
Cc1oc(-c2cccc(Cl)c2)nc1CS(=O)(=O)CC(=O)NCCN1CCCC1	10	21*	-5	-5	6	-2	5	8
Cc1cc(C)c(S(=O)(=O)NCc2ccc3c(c2)cc(C)n3C)c(C)c1	-6	71*	-10	3	16	-1	30*	26*
O=C(Nc1c(F)cccc1F)c1ccc2c(c1)CCN2S(=O)(=O)c1ccccc1	5	1	-6	7	-1	1	.	.
CCOc1cc(N2CCOCC2)c(OCC)cc1NC(=O)CSc1ncccn1	0	9	2	-11	-2	-3	.	.
COc1ccc(CC(=O)Nc2cc(Cl)ccc2C(=O)O)cc1	3	7	7	-1	1	4	.	.
COc1ccc(OCC(=O)N2CCC(n3nccc3NC(=O)C3CC3)CC2)cc1	-2	21*	-9	1	2	2	10	9
Cc1cc(C)c(S(=O)(=O)NCCn2c(C)cc3ccccc32)c(C)c1	2	71*	-3	6	3	7	1	1
Cc1cc(C)n(Cc2ccc(C(=O)N/N=C/c3ccc(-c4ccc([N+](=O)[O-])cc4)o3)o2)n1	5	19*	1	10	7	4	-5	28*
COc1ccc(/C=C(\C#N)C(=O)NCCc2ccccc2)cc1OCc1ccccc1	-2	7	8	9	-2	1	.	.
Cc1ccc(NC(=O)CN2C(=O)N/C(=C/c3ccc(C)o3)C2=O)cc1	-2	2	-7	-4	-1	1	.	.
O=C1CCC(=O)N1CCSC(=S)N1CCSCC1	-1	12	0	-9	-1	1	.	.
